Screening results from PubChem.
This is one part of a sample in which hits are shown more often than they occur.
HUVEC inhibit = blocks proliferation of human endothelial cells; HUVEC proliferation, CellTiter-Glo luminescence, 72 h; stronger effect = lower value; viability, % at 10 µM (by protocol); 1.1% of 86,000 active; AID 648;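 active = viability at or below 30%; inactive = viability above 30%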;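 note: 100% = median luminescence of DMSO-only cell control wells on each plate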
H69AR inhibit = growth inhibitors of human H69AR lung tumor cells; viability, % at 10 µM; 6% of 85,000 active; H69AR lung tumor viability, ATP luminescence, 72 h; stronger effect = lower value;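 active = viability at or below 40%; inactive = viability above 40%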;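 note: multidrug resistant small cell line overexpressing MRP-1 efflux transporter; 100% = mean luminescence of untreated control wells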
HCT116 PTEN-null = PTEN-deleted cell growth suppression; 1.2% of 140,000 active; HCT116 PTEN-null viability, CellTiter-Glo, 60 h; stronger effect = lower value; viability, % at 10 µM;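 active = viability at or below a set limit, 4 SD under the median of all tested compounds, cut at about 3.7% in these data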;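 note: PTEN knockout HCT116 line with beta catenin targeted HCT116 as companion control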
HCT116 bCat-KO = beta-catenin-lacking colon tumor cell growth suppression. HCT116 beta-catenin knockout viability, CellTiter-Glo, 60 h; stronger effect = lower value. viability, % at 10 µM. 1.5% of 140,000 active. AID 818;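 active = viability at or under a set limit, the compound median less 4 SD, cut at about 6% in these data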;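 note: 0% = Hyamine 1622 control at 20 µM and 100% = untreated cell control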
Lung fibro prol = blocks proliferation of human lung fibroblasts. 1.1% of 85,000 active. viability, % at 10 µM. LL 47 human lung fibroblast viability, ATP luminescence; stronger effect = lower value;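 active = viability at or below 50% in the single dose screen; inactive = viability above 50%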;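 note: compound exposure lasted 72 h before the ATP readout; 100% = median luminescence of untreated cell-only wells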
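Times – overnight cell rest, 72 h compound treatment at 37 °C · Test system – human lung fibroblast line LL 47, low passage · Amount – 1,150 cells in each well · Controls – cell-only wells, no compound · Doses – 0.1% DMSO in all compound wells · Measured by – CellTiter-Glo luminescence · Buffer or medium – IMEM plus 15% FBS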
An asterisk follows results filed as active.

For COc1ccc2c(c1)-c1nc(NC(=O)c3ccco3)sc1CC2 the results were HUVEC inhibit 100, H69AR inhibit 39*, HCT116 PTEN-null 86, HCT116 bCat-KO 96 and Lung fibro prol 106.
COC(=O)C1=C(COc2ccc(C=O)cc2OC)NC(=O)NC1c1cc(C)ccc1C (stereo not drawn) was read as HCT116 PTEN-null 84 and HCT116 bCat-KO 90.
`CC(=O)Nc1ccc(NC2=Nc3ccccc3N3C2=Nc2c(c(C)nn2-c2ccccc2)C3c2ccccc2)cc1` (stereo not drawn) gave HUVEC inhibit 76, H69AR inhibit 67, HCT116 PTEN-null 27, HCT116 bCat-KO 22 and Lung fibro prol 33*.
For O=C(NCC1CCCO1)C(c1ccc(F)cc1)N(Cc1ccc(F)cc1)C(=O)Cn1nnc(-c2cccs2)n1 (stereo not drawn) the results were HUVEC inhibit 88, H69AR inhibit 40*, HCT116 PTEN-null 66, HCT116 bCat-KO 94 and Lung fibro prol 94.
CCCn1c(O)c(/C=C2\C=NN=C2c2ccccc2)sc1=S was read as HCT116 PTEN-null 37 and HCT116 bCat-KO 32.
`COc1ccc(-n2c(SCC(=O)Nc3sc4c(c3C#N)CCCC4)nnc2-c2ccccc2OC)cc1` gave HUVEC inhibit 84, H69AR inhibit 92, HCT116 PTEN-null 81, HCT116 bCat-KO 79 and Lung fibro prol 104.
Screening COc1cccc(C2=NOC(C(=O)NCc3ccco3)C2)c1 (stereo not drawn) returned HUVEC inhibit 73, H69AR inhibit 36*, HCT116 PTEN-null 50, HCT116 bCat-KO 61 and Lung fibro prol 95.
COC(=O)c1ccccc1NC(=O)Cn1nc2n(C)c3ccccc3n2c(=O)c1=O was read as HCT116 PTEN-null 100 and HCT116 bCat-KO 89.
`Brc1cc(Br)c2ncnc(N3CCCCC3)c2c1` gave HUVEC inhibit 8.9*, H69AR inhibit 1.7*, HCT116 PTEN-null 10, HCT116 bCat-KO 5.8* and Lung fibro prol 16*.
Screening CCOC(=O)C1=C(O)/C(=C/c2ccc(C)o2)SC1=NC(=O)c1ccccc1C returned HUVEC inhibit 64, H69AR inhibit 17* and Lung fibro prol 58.
Cc1cc(=O)oc(C)c1C(=O)N1CCc2c([nH]c3ccccc23)C1C(C)C (stereo not drawn) was read as HUVEC inhibit 97, H69AR inhibit 82, HCT116 PTEN-null 80, HCT116 bCat-KO 76 and Lung fibro prol 98.
For Cc1cc(N2CCCCC2)n2ncc(-c3ccccc3)c2n1 the results were HUVEC inhibit 81, H69AR inhibit 38*, HCT116 PTEN-null 73, HCT116 bCat-KO 76 and Lung fibro prol 87.
`Cc1ccc(NC(=O)C(=O)NCc2ccc(/C=C(/C#N)C(=O)NCc3cccnc3)o2)cc1C` gave HCT116 PTEN-null 81 and HCT116 bCat-KO 73.
COc1ccc(C)cc1S(=O)(=O)N1CCC(C(=O)N2CCN(C)CC2)CC1 was read as HCT116 PTEN-null 92 and HCT116 bCat-KO 92.
CC(Sc1nnc(-c2cccnc2)n1-c1ccccc1F)C(=O)N1CCCc2ccccc21 (stereo not drawn) was read as HCT116 PTEN-null 92 and HCT116 bCat-KO 84.
Screening COC(=O)C1CCCN1S(=O)(=O)c1ccc2ccccc2c1 (stereo not drawn) returned HUVEC inhibit 100, H69AR inhibit 33*, HCT116 PTEN-null 54, HCT116 bCat-KO 58 and Lung fibro prol 90.
Screening Cc1ccc(N(NC(=O)C(O)(c2ccccc2)c2ccccc2)C(=O)CCl)cc1 returned HCT116 PTEN-null 3.4* and HCT116 bCat-KO 3.3*.
`COC(=O)CSc1nc(-c2cccs2)ccc1C#N` gave HUVEC inhibit 100, H69AR inhibit 37*, HCT116 PTEN-null 86, HCT116 bCat-KO 74 and Lung fibro prol 96.
Screening COc1ccc(OC)c(C(=O)C2COC(=O)C2)c1 (stereo not drawn) returned HUVEC inhibit 49, H69AR inhibit 26*, HCT116 PTEN-null 38, HCT116 bCat-KO 34 and Lung fibro prol 89.
Cc1ccc(Cl)cc1N1CCN(CC(O)COCc2ccco2)CC1 (stereo not drawn) was read as HCT116 PTEN-null 68 and HCT116 bCat-KO 71.
For CC(C)OC(=O)c1c(N)n(CCCN2CCOCC2)c2nc3ccccc3nc12 the results were HUVEC inhibit 95, H69AR inhibit 60, HCT116 PTEN-null 94, HCT116 bCat-KO 91 and Lung fibro prol 104.
`CC(C)CCn1c(N)c(S(=O)(=O)c2cccs2)c2nc3ccccc3nc21` gave HUVEC inhibit 74, H69AR inhibit 40*, HCT116 PTEN-null 22, HCT116 bCat-KO 30 and Lung fibro prol 84.
For CCOC(=O)c1c(NC(=O)CSc2nnnn2-c2ccc(OC)cc2)sc(C)c1C the results were HUVEC inhibit 75, H69AR inhibit 30*, HCT116 PTEN-null 88, HCT116 bCat-KO 79 and Lung fibro prol 96.
Screening O=C(NCCF)[C@H]1C[C@@H]1[C@H](NP(=O)(c1ccccc1)c1ccccc1)c1ccccc1 returned HCT116 PTEN-null 99 and HCT116 bCat-KO 106.
For COc1ccc(/C=C2\C(=O)N(c3c(Cl)cc(Cl)cc3Cl)N=C2NC(=O)c2cccc([N+](=O)[O-])c2)cc1 the results were HCT116 PTEN-null 99 and HCT116 bCat-KO 87.
For COc1ccc2[nH]c(=O)c(CN(C)C(=O)c3ccncc3)cc2c1 the results were HUVEC inhibit 89, H69AR inhibit 94, HCT116 PTEN-null 106, HCT116 bCat-KO 108 and Lung fibro prol 97.
For Cc1csc(Nc2ccccc2C(F)(F)F)n1 the results were HUVEC inhibit 92, H69AR inhibit 106, HCT116 PTEN-null 88, HCT116 bCat-KO 81 and Lung fibro prol 94.
For COc1ccc(CN2C(=O)c3ccccc3C2=O)cc1C(=O)OCC(=O)NC1CCCCC1 the results were HCT116 PTEN-null 105 and HCT116 bCat-KO 103.
O=C(CN(C(=O)CCC(=O)Nc1ccccn1)c1ccc2c(c1)OCCO2)NCCc1ccccc1 was read as HUVEC inhibit 68, H69AR inhibit 7.0*, HCT116 PTEN-null 50, HCT116 bCat-KO 66 and Lung fibro prol 90.
O=C(CSc1nnnn1-c1ccc2c(c1)OCO2)NCc1cccs1 was read as HUVEC inhibit 98, H69AR inhibit 66, HCT116 PTEN-null 75, HCT116 bCat-KO 65 and Lung fibro prol 103.
CS(=O)(=O)c1ncc(Cl)c(C(=O)Nc2ccc(N3CCOCC3)cc2)n1 was read as HUVEC inhibit 37, H69AR inhibit 0.2*, HCT116 PTEN-null 96 and HCT116 bCat-KO 99.
Cc1ccc(OCc2nnc(SCc3nc4ccccc4[nH]3)n2Cc2ccco2)cc1 was read as HUVEC inhibit 85, H69AR inhibit 91, HCT116 PTEN-null 42, HCT116 bCat-KO 34 and Lung fibro prol 92.
Screening COC(=O)c1ccc(COC(=O)c2ccc(SC)cc2OC)cc1 returned HCT116 PTEN-null 96 and HCT116 bCat-KO 88.
For COC(=O)c1ccc(CSc2nnc(NC(=O)C3CC(=O)N(Cc4ccc(C)cc4)C3)s2)cc1 (stereo not drawn) the results were HCT116 PTEN-null 96 and HCT116 bCat-KO 103.
`COCCCNC(=O)c1ccc(Cn2c(=O)[nH]c3ccccc3c2=O)cc1` gave HUVEC inhibit 59, H69AR inhibit 23*, HCT116 PTEN-null 57, HCT116 bCat-KO 56 and Lung fibro prol 70.
For Cc1ccccc1C(=O)Nc1cccc(NC(=O)c2ccc(-c3ccc(Br)cc3)o2)c1 the results were HUVEC inhibit 64, H69AR inhibit 22*, HCT116 PTEN-null 5, HCT116 bCat-KO 3.7* and Lung fibro prol 52.
`CCc1nc2sc3c(c2c(=O)n1NC(=O)CCl)CCCC3` gave HUVEC inhibit 82, H69AR inhibit 12*, HCT116 PTEN-null 92, HCT116 bCat-KO 86 and Lung fibro prol 97.
`CCCCC(O)(CCN1CCOCC1)c1ccc(Cl)cc1` (stereo not drawn) gave HUVEC inhibit 99, H69AR inhibit 97, HCT116 PTEN-null 75, HCT116 bCat-KO 73 and Lung fibro prol 98.
